In ChEMBL document CHEMBL4715918, “Syntheses and evaluation of acridone-naphthalimide derivatives for regulating oncogene PDGFR-β expression” (Bioorg Med Chem, 2021):

Tests used:
[1] = Binding affinity to 5'-biotin-d [GCGTCCACCCTCCCTGCCCCGCCGCCCCCCCITCTCCCAGC]-3' i-motif DNA (unknown origin) by surface plasmon resonance assay
Procedure, shortened: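 SPR: biotinylated oligomers were captured on a neutravidin chip at ~1000 RU, with a blank reference cell. Running buffer was 20 mM MES pH 5.5, 100 mM KCl, 0.05% Tween-20 for the i-motif, or 50 mM Tris-HCl pH 7.4, 100 mM KCl for the G-quadruplex. Ligand was injected at 0–10 μM (six concentrations), with 200 s association and 300 s dissociation at 25 °C.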

MCF7 [2] = assay: Antitumour activity against human MCF7 cells xenografted in nude BALB/c mouse assessed as tumour growth inhibition at 10 mg/kg, ip administered for 34 days relative to control; assay type: functional; conditions: 816 h, time 34 day, read-out: TGI
MCF7 [3] = assay: Induction of cell cycle arrest in human MCF7 cells assessed as accumulation at G2/M phase after 48 hrs by propidium iodide staining based flow cytometric analysis; assay type: functional; conditions: dose 0.625-10 µM
Procedure, shortened: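 MCF-7 cells, 2 × 10^5/well, were pre-grown 12 h, then treated with 10, 5, 2.5, 1.25, 0.625 μM compound or DMSO. Cells were fixed in 75% ethanol at −20 °C overnight. Staining was 50 μg/mL PI with RNase A, 30 min at room temperature in the dark. Flow cytometry collected 10,000 events; phase distribution was determined.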

MCF7 [4] = assay: Induction apoptosis in human MCF7 cells assessed as early apoptotic cells at 2.5 uM incubated for 24 hrs by Annexin-FTTC/PI staining based flow cytometric analysis (reference value: 0.28%); assay type: functional
MCF7 [5] = assay: Cytotoxicity against human MCF7 cells assessed as reduction in cell viability after 48 hrs by MTT assay; assay type: functional, cell-based; conditions: MCF7, 48 h
Procedure, shortened: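 MTT assay: cells seeded at 5.0 × 10³/well, grown 12 h, then exposed to graded compound concentrations for 48 h at 37 °C/5% CO2. 2.5 mg/mL MTT was added for 4 h, formazan dissolved in DMSO, and absorbance read at 570 nm. Each dose in triplicate; IC50 from percent survival versus negative control.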

MCF7 [6] = assay: Inhibition of colony formation in human MCF7 cells after 7 days by crystal staining based assay; assay type: functional, cell-based; conditions: dose 0.3125-2.5 µM, time 7.0 day
Procedure, shortened: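 MCF-7 cells were seeded at 1,000/well and grown 24 h, then exposed 7 days to 2.5, 1.25, 0.625, 0.3125 μM compound or DMSO. Colonies were fixed in methanol, stained with crystal violet and imaged.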

MCF7 [7] = assay: Induction apoptosis in human MCF7 cells assessed as early apoptotic cells at 5 uM incubated for 24 hrs by Annexin-FTTC/PI staining based flow cytometric analysis (reference value: 0.28%); assay type: functional

For Cc1ccc2c(c1)c(=O)c1cc(C(=O)NCCCN(C)CCCN3C(=O)c4cccc5c(N6CCN(C)CC6)ccc(c45)C3=O)ccc1n2-c1ccc(C(=O)NCCCN(C)CCCN2C(=O)c3cccc4c(N5CCN(C)CC5)ccc(c34)C2=O)cc1, the Kd [1] was 3.12 µM, the inhibition in vivo at 10 mg/kg (MCF7 [2]) was 56.5% and the Activity (MCF7 [3]) was “Dose-dependent effect”. For the same compound, the Activity (MCF7 [4]) was 26.1%, the IC50 (MCF7 [5]) was 4.69 µM and the inhibition (MCF7 [6]) was “Dose-dependent effect”. It also gave an Activity (MCF7 [7]) of 33.5%.
